# Shown are actives, neighbours in structure and some others; about 1.8% of the full set was active somewhere.
# MC4R barr agon: agonists of human melanocortin 4 receptor (MC4R) beta-arrestin; U2OS MC4R beta-arrestin complementation, luminescence; percent of melanotan II response, DMSO zero; P32245; activation, % at 8.9 µM; hit rate 0.98% among 360,000; AID 540308;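 active means activation above a per-plate cutoff, the mean activation of sample wells on that plate plus 3 SD, cut at about 8% in these data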
# Target sequence (P32245 whole entry, looked up): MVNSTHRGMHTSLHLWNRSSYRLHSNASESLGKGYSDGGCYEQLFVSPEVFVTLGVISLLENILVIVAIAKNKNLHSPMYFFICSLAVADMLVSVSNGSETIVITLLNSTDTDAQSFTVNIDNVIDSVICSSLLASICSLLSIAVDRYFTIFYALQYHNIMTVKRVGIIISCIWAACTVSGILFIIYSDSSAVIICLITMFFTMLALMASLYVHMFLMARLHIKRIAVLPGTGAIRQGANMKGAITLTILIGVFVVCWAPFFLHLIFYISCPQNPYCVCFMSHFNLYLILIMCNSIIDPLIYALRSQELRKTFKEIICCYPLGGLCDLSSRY
# MC4R antagonist: human MC4R antagonism in cAMP assay; MC4R-expressing cells, MTII-stimulated cAMP, LANCE TR-FRET; inhibition, % at 6.5 µM; hit rate 0.48% among 360,000; AID 540295; P32245;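 active means inhibition above its plate's cutoff, the mean of tested wells on that plate plus 3 SD, cut at about 29% in these data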
#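 Test system: U2OS cells stably expressing human melanocortin 4 receptor (MC4R); also added: Melanotan II challenge; compound: 6.5 µM single dose; timing: 30-min compound preincubation, 1-h Melanotan II challenge, 1-h detection, room temperature; signal: Eu-cAMP/anti-cAMP TR-FRET, emission 671 nm; repeats: one well per compound, no replicates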
# NTR1 agonist: agonists of human neurotensin receptor NTR1; P30989; hit rate 0.17% among 330,000; NTR1-U2OS beta-arrestin-GFP spot imaging, agonist mode; activation, % at 20 µM;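 active means activation at or above 40% of the spot to cytoplasm intensity ratio, with at least 20 cells analyzed; inconclusive means wells under 20 cells, flagged as cytotoxic or low count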
# AI-2 QS mod: modulators of Vibrio harveyi AI-2 quorum sensing system | AID 2094 | hit rate 0.4% among 300,000 | Vibrio harveyi JMH597 AI-2 luminescence/OD600 ratio, 9 h; hits give low values; strain lacks LuxN and CqsS sensors; 0 = neutral-control median | activity change, % at 7.5 µM; in the data active means activity change below about -75%, passing the limit was not always enough; inconclusive means no clear call, values can overlap the other calls;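 further: luminescence divided by OD600 gain over 9 h not by final OD600 alone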
# JMH597 growth rt: retest: inhibitors of Vibrio harveyi JMH597 growth; OD600 absorbance, 9 h; lacks LuxN and CqsS sensors; growth inhibition, % at 7.5 µM; hit rate 1% among 750; shares compounds with AI-2 QS mod; AID 2726;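 active means every replicate shows growth inhibition above 50%; inconclusive means at least half, but not all, replicates pass that cutoff; inactive means fewer than half of replicates pass it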
# BB721 const-QS lum: retest counter-screen: lowers luminescence of constitutive-QS Vibrio harveyi BB721. inhibition, % at 7.5 µM. 9 h. AID 2727. shares compounds with AI-2 QS mod. hit rate 95% among 750;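 active means inhibition above about 80% in every replicate, not just on average, limit read from the data; inconclusive means at least half of replicates past the limit, but not all; inactive means fewer than half of replicates past the limit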
# BB721 growth: retest: inhibitors of Vibrio harveyi BB721 growth; shares compounds with AI-2 QS mod; OD600 absorbance, 9 h; growth inhibition, % at 7.5 µM; hit rate 3% among 750; AID 2728;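 active means every replicate shows growth inhibition above 50%; inconclusive means at least half but not all replicates above 50% inhibition; inactive means under half of replicates above 50% inhibition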
# JMH597 AI-2 mod: Vibrio harveyi AI-2 signaling luminescence modulation – JMH597 strain, confirmation; AID 2736; hit rate 97% among 750; inhibition, % at 7.5 µM; shares compounds with AI-2 QS mod; Vibrio harveyi JMH597 AI-2 quorum sensing luminescence, 9 h; luxN and CqsS knockout, AI-2 only;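 active means every replicate shows more than 75% inhibition of signal versus neutral control wells; inconclusive means half to three quarters of replicates exceed 75% inhibition; inactive means fewer than half of replicates exceed 75% inhibition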
# A number is an active result; i = inactive; ? = inconclusive; nt = no result shown.
SMILES,MC4R barr agon,MC4R antagonist,NTR1 agonist,AI-2 QS mod,JMH597 growth rt,BB721 const-QS lum,BB721 growth,JMH597 AI-2 mod
N#CCC(=O)Nc1ccc(C(=O)OCC(=O)NC(=O)NCc2ccco2)cc1,i,i,i,nt,nt,nt,nt,nt
O=C(/C=C\c1cn(-c2ccccc2)nc1-c1ccc2c(c1)OCCO2)N1CCOCC1,8.5,i,i,i,nt,nt,nt,nt
CC1CC(=O)N(CC(=O)Nc2ccc(Br)cc2)c2ccccc2S1(=O)=O (stereo not given),i,i,i,-83.1,i,95.8,i,96.9
O=C(Nc1nccs1)c1cc2sccc2n1Cc1ccc(F)cc1,8.9,i,i,i,nt,nt,nt,nt
Cn1c(N)c(C(=O)COC(=O)c2cc(-c3ccccc3)nc3ccccc23)c(=O)n(Cc2ccccc2)c1=O,i,i,i,nt,nt,nt,nt,nt
CC(C)(C)c1ccc(/C=C/C(=O)N2CCCCC2)cc1,i,i,nt,-85.8,i,94.5,i,96.7
O=C1Nc2ccccc2C1(c1ccccc1)c1ccccc1,37,i,i,i,nt,nt,nt,nt
Cc1ccccc1OCCNC(=O)c1ccc2ccccc2n1,i,i,i,-78.5,i,91.1,i,93.8
O=C(CCNC(=O)OCC1c2ccccc2-c2ccccc21)NOCc1ccccc1,i,i,i,nt,nt,nt,nt,nt
O=C(O)C(Cc1c[nH]c2ccccc12)NS(=O)(=O)c1ccc(F)cc1 (stereo not given),i,i,nt,nt,nt,nt,nt,nt
Cc1cc(C)c(C(=O)COC(=O)Cn2c(C)csc2=O)cc1C,i,i,i,i,nt,nt,nt,nt
c1ccc(CCc2nc(-c3cccnc3)no2)cc1,i,i,i,-93,nt,nt,nt,nt
COc1ccccc1NC(=O)c1cc2cc(Br)ccc2oc1=N,8.3,i,i,i,nt,nt,nt,nt
O=C(CSc1nncs1)Nc1ccc(S(=O)(=O)N2CCCC2)cc1,i,i,i,-83.4,i,92.9,i,94.9
CCCCCCC1CC(C)(C(=O)CNc2nncs2)OC1=O (stereo not given),i,i,i,-76,nt,nt,nt,nt
CCn1c(=O)c2cc(C(=O)Nc3ccccc3OC)sc2c2ccccc21,i,i,i,i,nt,nt,nt,nt
CCOC(=O)Cn1c(=NC(=O)c2cccs2)sc2cc(C(=O)OC)ccc21,i,i,i,i,nt,nt,nt,nt
CC1(C)SC[C@H](C(=O)Nc2cccc(Cl)c2)N1C=O,i,i,i,-93.3,i,98.4,i,98.8
CC(=O)NS(=O)(=O)c1ccc(NC(=O)CCC(=O)Oc2ccc(C)cc2)cc1,i,i,i,i,nt,nt,nt,nt
COc1ccc(N(CC(=O)Nc2ccccc2C(=O)N2CCCC2)S(C)(=O)=O)cc1,i,i,i,i,nt,nt,nt,nt
Cc1cccc(OCc2cc(-c3ccccc3)no2)c1C,i,i,i,-95.5,i,99.1,i,99.4
Cc1cccc(N(Cc2ccccc2)C(=O)CCl)c1,22,i,nt,i,nt,nt,nt,nt
Cc1cccc(CCN2C(N(C)C)=NC[C@@H]2C)c1,i,i,i,nt,nt,nt,nt,nt
CC(=O)c1cccc(NC(=S)NC(=O)c2ccc(Br)cc2)c1,8.5,i,i,i,nt,nt,nt,nt
Cc1noc(C)c1CSCC(=O)N(C)CC(=O)Nc1ccc(Cl)c(C(F)(F)F)c1,i,i,i,-86.5,i,94.9,i,96.4
SMILES,MC4R barr agon,MC4R antagonist,NTR1 agonist,AI-2 QS mod,JMH597 growth rt,BB721 const-QS lum,BB721 growth,JMH597 AI-2 mod
Cc1ccccc1OCCNC(=O)/C=C/c1ccc([N+](=O)[O-])cc1,i,i,i,i,nt,nt,nt,nt
Cc1cc(NS(=O)(=O)c2ccc(NC(=O)CCc3ccccc3)cc2)no1,i,i,i,-91.3,i,95.3,i,96.7
COc1ccc(C(C(=O)NC(C)(C)C)N(C(=O)CCC(=O)Nc2cc(C)on2)c2cc(C)cc(C)c2)cc1 (stereo not given),i,i,i,i,nt,nt,nt,nt
CC1CN(S(=O)(=O)c2cc(C(=O)N3CCCCC3C)ccc2Cl)CC(C)O1 (stereo not given),i,i,i,nt,nt,nt,nt,nt
O=C(Nc1ccc(S(=O)(=O)N2CCCC2)cc1)Nc1ccc(F)cc1F,i,i,i,-95.6,i,98.1,i,99.2
COC(=O)c1cc(OC)c(OC)cc1NC(=O)c1ccc(Br)o1,i,i,i,?,i,i,i,i
CC(C)c1ccc(O)c(NC(=O)c2cncc(Br)c2)c1,i,i,i,-94.3,i,97.6,i,98.3

# Compound activity from PubChem BioAssay.
